# The source made the active and inactive calls.
# Columns and labels:
# [1] = Half life in Sprague-Dawley rat at 1 mg/kg, po; format: ADME, organism-based; parameters: dose 1 mg/kg, route oral; details: in vivo
# Caco-2 [2] = assay: Apparent permeability from basolateral to apical side of human Caco2 cells at 50 uM after 2 hrs […]; format: ADME, cell-based; details: caco-2, 2 h
# Method in brief: (§1)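 Caco-2 monolayers on collagen-coated inserts, differentiated 3 weeks. The compound is dosed at 50 μM in HEPES/HBSS/glucose buffer, apical pH 6.5 and basolateral pH 7.4. For A→B, compound and 100 μM Lucifer yellow go apical. For B→A, compound goes basolateral with Lucifer yellow apical. Incubation is 2 h. Lucifer yellow fluorescence checks monolayer integrity (<1% transport). Papp = (dQ/dt)/(c0·A), in 10−6 cm/s.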
# SH-SY5Y = assay: Cytoprotective activity against MG132-induced cytotoxicity in human SH-SY5Y cells assessed as cell viability at 100 uM pre-treated for 24 hrs before MG132-induction measured after 48 hrs by Calcein-AM-based fluorimetry; format: functional
# [3] = AUClast in Sprague-Dawley rat at 1 mg/kg, iv; format: ADME, organism-based; parameters: time 0 - last, dose 1 mg/kg, route intravenous; details: plasma
# [4] = AUClast in Sprague-Dawley rat at 1 mg/kg, po; format: ADME, organism-based; parameters: time 0 - last, dose 1 mg/kg, route oral; details: plasma
# Cerebral cortex neuron = assay: Cytoprotective activity against MG132-induced cytotoxicity in rat primary cortical neurons cells assessed as cell viability at 100 uM pre-treated for 24 hrs before MG132-induction measured after 48 hrs by Calcein-AM-based fluorimetry; format: functional
# Method in brief: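 Neurons from E18 rat cortex (Sprague-Dawley or Fischer 344), papain-dissociated, plated at 20,000 cells/well on poly-D-lysine, cultured 5 days in Neurobasal/B27 (~90% neurons). Six-point series from 100 μM top in roughly one-third steps, 24 h pre-incubation, then MG132 100 nM final. Viability read 48 h later by Calcein-AM (1 μM, 20 min, RT) fluorescence. Active if ≥5 SD above MG132 controls.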
# in vivo = details: Sprague-Dawley, rat, po, 1 mg/kg
# HeLa = assay: Cytoprotective activity against MG132-induced cytotoxicity in human HeLa cells assessed as cell viability at 100 uM pre-treated for 24 hrs before MG132-induction measured after 48 hrs by Calcein-AM-based fluorimetry; format: functional
# Liver microsomes = assay: Half life in human liver microsomes at 5 uM by LC-MS/MS analysis; format: ADME, Microsome
# Method in brief: (§2)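 Incubation at 37 °C, in duplicate, with human or mouse liver microsomes (0.275 mg/mL protein) in 100 mM potassium phosphate pH 7.4 with 2 mM NADPH and 3 mM MgCl2. A minus-NADPH control was run. Samples were taken at 15 s and at 10, 20, 40 and 60 min, quenched in acidified acetonitrile with internal standard, and parent was quantified by LC-MS/MS. T1/2 = ln2/k from an exponential fit.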
# [5] = Inhibition of SOD1 G93A mutant protein aggregation-mediated cytotoxicity in rat PC12 cells expressing yellow fluorescent protein assessed as increase in cell viability; format: cell-based; details: PC-12
# Caco-2 [6] = assay: Apparent permeability from apical to basolateral side of human Caco2 cells at 50 uM after 2 hrs […]; format: ADME, cell-based; details: caco-2, 2 h; method in brief: as §1
# [7] = Oral bioavailability in Sprague-Dawley rat at 1 mg/kg; format: ADME, organism-based; details: in vivo
# Liver = assay: Half life in mouse liver microsomes at 5 uM by LC-MS/MS analysis; format: ADME, Microsome; method in brief: as §2
# [8] = Solubility of the compound in phosphate buffer saline after 1 hrs by spectrophotometry; format: physicochemical; details: phosphate buffered saline
# Method in brief: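 DMSO stocks at 100× final (threefold serial dilutions) diluted into PBS and held 1 h at room temperature. Precipitate checked visually and by absorbance at 450 nm. The solubility limit was taken as the highest concentration not cloudy and with absorbance not above background.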
# PC-12 [9] = assay: Inhibition of SOD1 G93A mutant protein aggregation-mediated cytotoxicity in rat PC12 cells expressing yellow fluorescent protein assessed as increase in cell viability relative to radicicol; format: cell-based; parameters: concentration or dose not given beside the values
# Method in brief: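 PC12 cells expressing G93A SOD1-YFP; MG132 proteasome inhibition induces cytotoxic mutant SOD1 aggregates. Cell survival measured as protection read-out; efficacy expressed relative to radicicol positive control.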
# [10] = Half life in Sprague-Dawley rat at 1 mg/kg, iv; format: ADME, organism-based; parameters: dose 1 mg/kg, route intravenous; details: in vivo
# Rattus norvegicus [11] = assay: Dose normalised AUC in Sprague-Dawley rat at 1 mg/kg, iv; format: ADME, organism-based; parameters: dose 1 mg/kg, route intravenous; details: in vivo
# [12] = Toxicity in mouse administered as ip starting at 5 mg/kg and doubling the compound bid each day; format: organism-based; parameters: dose 5 mg/kg, route intraperitoneal; details: in vivo
# Method in brief: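 Maximum tolerated dose in mice by intraperitoneal injection. Dosing began at 5 mg/kg and was doubled b.i.d. each day, given once in the morning and once mid-afternoon.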
# [13] = Cmax in Sprague-Dawley rat at 1 mg/kg, po; format: ADME, organism-based; parameters: dose 1 mg/kg, route oral; details: in vivo
# HEK293 = assay: Cytoprotective activity against MG132-induced cytotoxicity in human HEK293 cells assessed as cell viability at 100 uM pre-treated for 24 hrs before MG132-induction measured after 48 hrs by Calcein-AM-based fluorimetry; format: functional
# [14] = Volume of distribution at steady state in Sprague-Dawley rat at 1 mg/kg, iv; format: ADME, organism-based; parameters: dose 1 mg/kg, route intravenous; details: in vivo, read-out: Vdss
# [15] = Ratio of drug level in brain to plasma in mutant SOD1 G93A transgenic mouse at 50 mg/kg, ip after 4 hrs; format: ADME, organism-based; parameters: dose 50 mg/kg, route intraperitoneal; details: read-out: BPR
# Method in brief: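 Single i.p. bolus of 50 mg/kg in G93A SOD1 transgenic mice (18 animals). Blood and brain sampled at 0–24 h, snap-frozen in liquid nitrogen and stored at −80 °C. Brain and plasma concentrations were compared at 4 h, within the plasma plateau.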
# Rattus norvegicus [16] = assay: Dose normalised AUC in Sprague-Dawley rat at 1 mg/kg, po; format: ADME, organism-based; parameters: dose 1 mg/kg, route oral; details: in vivo
# [17] = Clearance in Sprague-Dawley rat at 1 mg/kg, iv; format: ADME, organism-based; parameters: dose 1 mg/kg, route intravenous; details: in vivo
# hERG (KCNH2) = hERG (KCNH2) (Homo sapiens, UniProt Q12809); assay: Inhibition of human ERG expressed in HEK293 cells at 10 uM; format: cell-based; details: HEK293 cells expressing hERG
# PC-12 [18] = assay: Cytoprotective activity against MG132-induced cytotoxicity in rat PC12 cells assessed as cell viability at 100 uM pre-treated for 24 hrs before MG132-induction measured after 48 hrs by Calcein-AM-based fluorimetry; format: functional
# Caco-2 [19] = assay: Efflux ratio of permeability from basolateral to apical over apical to basolateral side in human Caco2 cells at 50 uM after 2 hrs […]; format: ADME, cell-based; details: caco-2, 2 h
# Method in brief: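 Caco-2 monolayers were grown for three weeks on collagen-coated inserts and fed every 2 days. The transport buffer was 10 mM HEPES with 1.98 g/L glucose in HBSS, pH 6.5 apical and pH 7.4 basolateral. Compound was added at 50 μM on the donor side, with 100 μM Lucifer yellow apically, for 2 h. Compound was quantified by LC-MS/MS; Lucifer yellow fluorescence checked monolayer integrity. Papp = (dQ/dt)/(c0·A); ratio taken as B→A over A→B.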
# Plasma = assay: Half life in mouse plasma at 5 uM by LC-MS/MS analysis; format: ADME, cell-free
# Method in brief: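 Mouse plasma incubation at 37 °C in duplicate alongside a PBS control, with warfarin and diltiazem as controls. Time points at 15 s and 10, 20, 40 and 60 min; samples precipitated with acetonitrile containing internal standard, then LC-MS/MS. Plasma/PBS response ratio gave % remaining, fitted first-order for half-life.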
# Chain of hERG (KCNH2) (Q12809 whole entry): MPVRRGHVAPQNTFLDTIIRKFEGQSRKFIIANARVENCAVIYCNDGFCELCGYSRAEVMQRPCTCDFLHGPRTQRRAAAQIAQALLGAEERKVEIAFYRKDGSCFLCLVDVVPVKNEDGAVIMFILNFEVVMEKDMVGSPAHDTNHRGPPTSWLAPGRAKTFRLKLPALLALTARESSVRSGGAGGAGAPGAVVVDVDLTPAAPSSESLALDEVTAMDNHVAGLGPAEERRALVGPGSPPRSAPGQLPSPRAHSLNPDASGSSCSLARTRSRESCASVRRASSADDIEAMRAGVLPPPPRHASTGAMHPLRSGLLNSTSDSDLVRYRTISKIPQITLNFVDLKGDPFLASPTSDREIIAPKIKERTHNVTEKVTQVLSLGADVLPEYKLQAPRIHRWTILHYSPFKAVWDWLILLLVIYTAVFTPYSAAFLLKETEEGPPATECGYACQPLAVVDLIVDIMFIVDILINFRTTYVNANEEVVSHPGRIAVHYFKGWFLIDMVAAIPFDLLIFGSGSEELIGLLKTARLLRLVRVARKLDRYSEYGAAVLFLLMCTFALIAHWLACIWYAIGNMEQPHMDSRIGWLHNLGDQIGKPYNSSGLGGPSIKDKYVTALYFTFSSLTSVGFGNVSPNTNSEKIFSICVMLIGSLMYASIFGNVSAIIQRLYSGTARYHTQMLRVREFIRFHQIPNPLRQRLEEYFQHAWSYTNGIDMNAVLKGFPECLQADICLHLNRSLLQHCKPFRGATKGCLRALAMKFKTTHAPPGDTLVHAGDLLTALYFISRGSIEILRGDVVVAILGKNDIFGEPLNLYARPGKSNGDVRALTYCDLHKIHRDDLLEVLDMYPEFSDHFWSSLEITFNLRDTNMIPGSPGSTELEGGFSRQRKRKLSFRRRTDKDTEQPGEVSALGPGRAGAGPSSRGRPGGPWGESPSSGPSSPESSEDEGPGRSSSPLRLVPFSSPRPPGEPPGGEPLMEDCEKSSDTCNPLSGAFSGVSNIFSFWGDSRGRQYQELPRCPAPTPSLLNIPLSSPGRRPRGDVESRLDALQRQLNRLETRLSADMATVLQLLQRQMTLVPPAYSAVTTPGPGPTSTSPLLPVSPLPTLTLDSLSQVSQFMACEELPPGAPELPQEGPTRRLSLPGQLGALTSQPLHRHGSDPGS
smiles,measurement,setting,value
O=C1CC(=O)CC(c2cc(C(F)(F)F)cc(C(F)(F)F)c2)C1,half-life,[1],3.2 h
same,Papp,Caco-2 [2],5.7 cm'-6/s
same,Activity,SH-SY5Y,inactive
same,AUC(0-t),[3],1.98 µg·h/mL
same,AUC(0-t),[4],1.76 µg·h/mL
same,Activity,Cerebral cortex neuron,inactive
same,Tmax,in vivo,0.5 h
same,Activity,HeLa,inactive
same,t1/2,Liver microsomes,>= 180 min
same,EC50,[5],0.7 µM
same,Papp,Caco-2 [6],38 cm'-6/s
same,bioavailability,[7],89%
same,t1/2,Liver,>= 180 min
same,solubility at 1 h,[8],≥ 500 µM
same,Efficacy,PC-12 [9],100%
same,half-life,[10],3.7 h
same,AUC/dose,Rattus norvegicus [11],1996 ng·h/mL
same,MTD,[12],80 mg/kg
same,Cmax,[13],0.468 µg/mL
same,Activity,HEK293,inactive
same,Vd,[14],1.5 L/kg
same,Kp at 4 h,[15],0.86
same,AUC/dose,Rattus norvegicus [16],1774 ng·h/mL
same,clearance,[17],0.504 L/h/kg
same,inhibition at 10 µM,hERG (KCNH2),7.8%
same,Activity,PC-12 [18],Active
CC(Oc1cc(C(F)(F)F)cc(C(F)(F)F)c1)C1CC(=O)CC(=O)C1 (racemic),Papp,Caco-2 [2],3.1 cm'-6/s
same,t1/2,Liver microsomes,1.18 h
same,EC50,[5],0.7 µM
same,Papp,Caco-2 [6],24.8 cm'-6/s
same,t1/2,Liver,0.75 h
same,Efficacy,PC-12 [9],100%
same,Ratio,Caco-2 [19],0.1
same,t1/2,Plasma,> 1 h

# Source: ChEMBL document CHEMBL1938301, “Cyclohexane 1,3-diones and their inhibition of mutant SOD1-dependent protein aggregation and toxicity in PC12 cells” (Bioorg Med Chem, 2012)
